Source: PubChem BioAssay (The Scripps Research Institute Molecular Screening Center)
MsrA inhibitor: bovine MsrA enzyme inhibitors, primary screen, biochemical, absorbance, HTS. purified bovine MsrA, absorbance read-out. inhibition, % at 15.5 µM. hit rate 0.75% among 360,000; in the data active = inhibition above about 4.5%;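 note: 0% = vehicle wells with enzyme and 100% = reference inhibitor wells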
proCasp3 act: activators of human procaspase-3 D3A mutant, primary screen, biochemical, absorbance, PC-3 D3A mutant, single concentration; Caspase-3 (Homo sapiens), P42574; recombinant procaspase-3 D3A, Ac-DEVD-pNA absorbance 405 nm; activation, % at 8.5 µM; hit rate 0.11% among 330,000; AID 463141, 2010;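 active = activation above the mean of all tested compounds plus 3 SD, cut at about 21% in these data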;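 note: 0% = DMSO alone and 100% = DMSO wells spiked with extra 5 µM PC-3 D3A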
Target sequence (P42574 whole entry D9A/D28A/D175A): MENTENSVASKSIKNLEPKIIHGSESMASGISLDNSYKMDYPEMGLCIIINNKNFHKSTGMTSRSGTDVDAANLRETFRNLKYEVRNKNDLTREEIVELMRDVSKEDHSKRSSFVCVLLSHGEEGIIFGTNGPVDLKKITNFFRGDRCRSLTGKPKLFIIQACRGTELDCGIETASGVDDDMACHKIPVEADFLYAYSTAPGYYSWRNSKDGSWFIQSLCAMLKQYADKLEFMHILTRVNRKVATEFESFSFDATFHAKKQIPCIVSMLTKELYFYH
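material = Procaspase-3 D3A mutant | probe or stimulus = Ac-DEVD-pNA | compound = single dose, 8.5 µM nominal compound, 0.8% DMSO | timing = 1 h preincubation, 2 h reaction | measured by = 405 nm absorbance of p-nitroaniline, reads at 0 and 120 min | benchmarks = DMSO-only low control, 5 µM PC-3 D3A high control | repeats = singlicate, each compound tested once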
bovine MsrA act: bovine MsrA enzyme activators, primary screen, biochemical, absorbance, HTS; hit rate 0.3% among 360,000; purified bovine MsrA, absorbance read-out; AID 602163, 2012; Methionine sulfoxide reductase A (Bos taurus); activation, % at 10.6 µM; in the data active = activation above about 7.5%;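 note: 0% = vehicle and 100% = reference activator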
TbMetRS inhib: T. brucei MetRS inhibitors, primary screen, biochemical, luminescence; methionyl-tRNA synthetase (Trypanosoma brucei brucei); purified T. brucei MetRS, ATP depletion, Kinase-Glo luminescence; inhibition, % at 11.9 µM; hit rate 0.4% among 360,000; AID 624268, 2012;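 active = inhibition above a per-plate cutoff of the control wells' mean inhibition plus 3 SD, cut at about 5.5% in these data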;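 note: 0% = DMSO wells median and 100% = median of wells with control inhibitor compound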
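Dosing: 11.9 µM single point; system: parasite MetRS enzyme; technique: luminescence of leftover ATP; times: 15 min enzyme-compound preincubation, 2 h reaction, 10 min detection, 25 °C; replicates: each compound tested once; read-out basis: percent inhibition relative to median high and low control wells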
proCasp7 act: procaspase-7 activators, primary screen, counter-screen for procaspase-3 activator project, biochemical, absorbance, HTS, human; recombinant procaspase-7, Ac-DEVD-pNA absorbance 405 nm; D23A/D198A/D206A triple mutant, cannot self-cleave; scale: DMSO 0, 5 µM enzyme 100; activation, % at 8.5 µM; hit rate 0.093% among 330,000;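 active = percent activation above the screen-wide mean plus 3 SD, cut at about 25% in these data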
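Assay system: Uncleavable procaspase-7 mutant enzyme / Input: 2 µM procaspase-7 mutant as dispensed / Dosing: single nominal 8.5 µM compound dose, 0.8% DMSO final / Timing: 1 h enzyme–compound preincubation and 2 h substrate reaction, both 25 °C / Detection: p-Nitroaniline absorbance at 405 nm, read at 0 and 120 min / Replication: singlicate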
PC3 dual counter: procaspase-3 activators, counter-screen for dual procaspase-3/7 activator project, biochemical, absorbance, PC-3 D3A mutant, human; activation, % at 8.5 µM; 290 tested, under 10 active; recombinant PC-3 D3A, Ac-DEVD-pNA absorbance 405 nm; aspartates 9, 28, 175 changed to alanine; 100% = enzyme control; shares compounds with proCasp7 act;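 active = mean percent activation across triplicates above a set limit taken from the earlier primary procaspase-3 screen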;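 note: 0% = DMSO wells and 100% = DMSO wells with 5 µM added PC-3 D3A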
PC7 dual conf: activation of procaspase-7 enzyme – biochemical, absorbance, human, dual procaspase-3/-7 activator project, confirmation. shares compounds with proCasp7 act. recombinant procaspase-7, Ac-DEVD-pNA absorbance 405 nm; D23A/D198A/D206A mutant that cannot self-cleave. activation, % at 8.5 µM. 290 tested, under 10 active. AID 493115, 2011;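 active = mean activation above a set limit carried over from the earlier primary screen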;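 note: 0% = DMSO only and 100% = DMSO with added 5 µM PC-7 enzyme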
* marks the source's active call; other numbers are inactive results. Shown are actives, neighbours in structure and some others; about 1.5% of the full set was active somewhere.

`Cc1ccc(N=C2C(=O)Nc3ccccc32)cc1` gave MsrA inhibitor 0, proCasp3 act 2, bovine MsrA act -2, TbMetRS inhib 0 and proCasp7 act -3.
Screening C[C@@H]1COc2cccc(NC3CC3)c2S(=O)(=O)N1 returned MsrA inhibitor 0.
Screening COc1ccc(/C=C2\SC(=S)N(CC(=O)NC3CCS(=O)(=O)C3)C2=O)cc1 (centres undefined) returned MsrA inhibitor 1, proCasp3 act -4, bovine MsrA act -3, TbMetRS inhib 0 and proCasp7 act 11.
For COc1ccc2sc(-c3ccc(N(C)C)cc3)c(C#CC(C)(C)O)c2c1 the results were MsrA inhibitor -1, proCasp3 act 49*, bovine MsrA act 0, TbMetRS inhib 0, proCasp7 act 70*, PC3 dual counter -30 and PC7 dual conf -36.
For O=C(O)c1cc(-c2ccc(Cl)s2)nc2ccccc12 the results were MsrA inhibitor 4, proCasp3 act 5, bovine MsrA act -3, TbMetRS inhib 0 and proCasp7 act 9.
For CCOC(=O)c1nc(Nc2cc(Cl)ccc2OC)c2ccccc2n1 the results were MsrA inhibitor 0, proCasp3 act 8, bovine MsrA act -1, TbMetRS inhib 0, proCasp7 act 26*, PC3 dual counter -25 and PC7 dual conf -33.
Screening Cc1cc(N2CCNC[C@H]2C)ccc1N1CCS(=O)(=O)CC1 returned MsrA inhibitor 0.
Screening O=c1oc2ccc3ccccc3c2cc1-c1nc2ccccc2o1 returned MsrA inhibitor 2, proCasp3 act -2, bovine MsrA act 0, TbMetRS inhib 0, proCasp7 act 28*, PC3 dual counter -30 and PC7 dual conf -35.
For O=C(N/N=C/C(Cl)=C/c1ccccc1)c1ccccn1 the results were MsrA inhibitor 4, proCasp3 act -7, bovine MsrA act -9, TbMetRS inhib -1 and proCasp7 act 2.
Screening C/C(=N\Nc1ccc(Cl)c(C(=O)O)c1)c1cccc2ccccc12 returned MsrA inhibitor 2, proCasp3 act -10, bovine MsrA act -3, TbMetRS inhib 0 and proCasp7 act 3.
For CCNC(=O)COC(=O)c1cc(-c2ccc(OC)cc2)nc2ccccc12 the results were MsrA inhibitor 2, proCasp3 act 17, bovine MsrA act -4, TbMetRS inhib -2 and proCasp7 act 7.
Screening Cc1cc(N2CCN(C(=O)OC(C)(C)C)C[C@@H]2C)ccc1Br returned MsrA inhibitor -1.
COc1ccc(CCNC(=O)c2ccc3c(c2)S(=O)(=O)N=C2CCCCCN23)cc1 was read as MsrA inhibitor 1, proCasp3 act -2, bovine MsrA act -2, TbMetRS inhib 0 and proCasp7 act 5.
COc1ccc(OC)c2sc(N3CCCCC3)nc12 was read as MsrA inhibitor 0, proCasp3 act -1, bovine MsrA act -2, TbMetRS inhib -1, proCasp7 act 28*, PC3 dual counter 5 and PC7 dual conf -2.
Screening CN(CCc1ccccc1)C(=O)CC1C(=O)NCCN1Cc1ccccn1 (centres undefined) returned MsrA inhibitor 1, bovine MsrA act 5 and TbMetRS inhib 0.
For O=C(C(=O)N1CCC(CNS(=O)(=O)c2cc(C(F)(F)F)cc(C(F)(F)F)c2)CC1)c1cccs1 the results were MsrA inhibitor 0.
